Square brackets hold non-standard residues; d marks the D form. Peptide text beside a SMILES is read from it. Nle = CCCC[C@H](N)C(=O)O
What was measured:
Mu-type opioid receptor [1] = target: T1, Mu-type opioid receptor (Rattus norvegicus, UniProt P33535); assay: Inhibition of [3H]DAGO binding to rat Opioid receptor mu 1
[2] = target: T2, Delta-type opioid receptor (Rattus norvegicus, UniProt P33533); assay: Inhibition of [3H]DPDPE binding to Opioid receptor delta 1
In short: (§1)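 Male Sprague-Dawley rat brain synaptosomes incubated with 0.62 pmol [3H]DPDPE in 50 mM HEPES pH 7.5, 5 mM MgCl2, 1 μM bestatin, bacitracin, 8% glycerol, soybean trypsin inhibitor, 100 μM PMSF; 2 h at 22 °C, duplicates. GF/C filtration, Tris-BSA washes, scintillation counting. 4-9 peptide concentrations over 2-3 log units, n = 3-8; Ki by Cheng-Prusoff.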

[3] = Opioid receptor delta selectivity was defined as the ratio between Ki(opioid receptor mu)/Ki(opioid receptor delta); type: protein assay
Mu-type opioid receptor [4] = target: T1, Mu-type opioid receptor; assay: Compound was tested for its binding affinity against opioid receptor mu using [3H]DAGO as radioligand.
[5] = target: T2, Delta-type opioid receptor; assay: Compound was tested for its binding affinity against opioid receptor delta using [3H]DPDPE as radioligand.; in short: as §1

T2 sequence (P33533 whole entry): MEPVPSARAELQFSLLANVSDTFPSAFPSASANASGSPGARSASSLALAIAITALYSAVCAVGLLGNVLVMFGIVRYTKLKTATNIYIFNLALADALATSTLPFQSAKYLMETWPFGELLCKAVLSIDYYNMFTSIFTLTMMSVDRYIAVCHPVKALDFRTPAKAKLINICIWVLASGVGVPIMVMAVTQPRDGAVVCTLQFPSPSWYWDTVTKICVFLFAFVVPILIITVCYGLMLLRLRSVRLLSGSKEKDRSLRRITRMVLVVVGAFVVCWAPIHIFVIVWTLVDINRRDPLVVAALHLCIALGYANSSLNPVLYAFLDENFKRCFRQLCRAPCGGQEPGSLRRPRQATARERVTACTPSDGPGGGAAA
T1 sequence (P33535 whole entry): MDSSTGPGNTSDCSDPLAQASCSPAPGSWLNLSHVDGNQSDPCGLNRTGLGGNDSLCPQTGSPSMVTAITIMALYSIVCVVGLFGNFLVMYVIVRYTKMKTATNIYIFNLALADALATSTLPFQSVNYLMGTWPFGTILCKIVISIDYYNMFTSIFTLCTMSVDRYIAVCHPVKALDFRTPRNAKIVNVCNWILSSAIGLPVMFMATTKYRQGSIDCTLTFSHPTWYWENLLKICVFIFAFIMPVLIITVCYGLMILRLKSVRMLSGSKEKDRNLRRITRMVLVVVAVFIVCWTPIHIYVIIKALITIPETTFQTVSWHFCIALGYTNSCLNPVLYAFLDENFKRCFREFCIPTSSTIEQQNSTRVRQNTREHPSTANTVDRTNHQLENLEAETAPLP

Structure (SMILES)	Ki (Mu-type opioid receptor [1]) [nM]	Ki [2] [nM]	Selectivity [3]	Ki (Mu-type opioid receptor [4]) [nM]	Ki [5] [nM]
CSCC[C@H](NC(=O)[C@@H](CC(C)C)NC(=O)[C@H](Cc1c[nH]cn1)NC(=O)[C@H](Cc1ccccc1)NC(=O)[C@@H](CCSC)NC(=O)[C@@H](N)Cc1ccc(O)cc1)C(=O)N[C@@H](CC(=O)O)C(N)=O	691	58.5			
CSCC[C@H](NC(=O)[C@H](CC(C)C)NC(=O)[C@H](Cc1c[nH]cn1)NC(=O)[C@H](Cc1ccccc1)NC(=O)[C@@H](C)NC(=O)[C@@H](N)Cc1ccc(O)cc1)C(=O)N[C@@H](CC(=O)O)C(N)=O			121	43.7	0.36
CSCC[C@@H](NC(=O)[C@H](CC(C)C)NC(=O)[C@H](Cc1c[nH]cn1)NC(=O)[C@H](Cc1ccccc1)NC(=O)[C@@H](CCSC)NC(=O)[C@@H](N)Cc1ccc(O)cc1)C(=O)N[C@@H](CC(=O)O)C(N)=O	146	0.96			
CSCC[C@H](NC(=O)[C@@H](CC(C)C)NC(=O)[C@H](Cc1ccccc1)NC(=O)[C@@H](CCSC)NC(=O)[C@@H](N)Cc1ccc(O)cc1)C(=O)N[C@@H](CC(=O)O)C(N)=O	330	120			
CSCC[C@H](NC(=O)[C@H](CC(C)C)NC(=O)[C@H](Cc1c[nH]cn1)NC(=O)[C@H](Cc1ccccc1)NC(=O)[C@@H](CCSC)NC(=O)[C@H](N)Cc1ccc(O)cc1)C(=O)N[C@@H](CC(=O)O)C(N)=O			14		
CSCC[C@H](NC(=O)[C@H](CC(C)C)NC(=O)[C@H](Cc1cnc[nH]1)NC(=O)[C@H](Cc1ccccc1)NC(=O)[C@@H](CCSC)NC(=O)[C@H](N)Cc1ccc(O)cc1)C(=O)N[C@@H](CC(=O)O)C(N)=O				7410	544
CSCC[C@H](NC(=O)[C@H](CC(C)C)NC(=O)[C@H](Cc1ccccc1)NC(=O)[C@@H](C)NC(=O)[C@@H](N)Cc1ccc(O)cc1)C(=O)N[C@@H](CC(=O)O)C(N)=O	567	13.9			
CSCC[C@H](NC(=O)[C@H](CC(C)C)NC(=O)[C@H](Cc1c[nH]cn1)NC(=O)[C@H](Cc1ccccc1)NC(=O)[C@@H](CCSC)NC(=O)[C@@H](N)Cc1ccc(O)cc1)C(=O)N[C@@H](CC(=O)O)C(N)=O			764		
CSCC[C@H](NC(=O)[C@H](CC(C)C)NC(=O)[C@H](Cc1cnc[nH]1)NC(=O)[C@H](Cc1ccccc1)NC(=O)[C@@H](CCSC)NC(=O)[C@@H](N)Cc1ccc(O)cc1)C(=O)N[C@@H](CC(=O)O)C(N)=O [DELTORPHIN A]				344	0.45
CSCC[C@H](NC(=O)[C@H](CC(C)C)NC(=O)[C@H](Cc1ccccc1)NC(=O)[C@@H](CCSC)NC(=O)[C@@H](N)Cc1ccc(O)cc1)C(=O)N[C@@H](CC(=O)O)C(N)=O	352	12.6			
CSCC[C@H](NC(=O)[C@H](CC(C)C)NC(=O)[C@@H](Cc1c[nH]cn1)NC(=O)[C@H](Cc1ccccc1)NC(=O)[C@@H](CCSC)NC(=O)[C@@H](N)Cc1ccc(O)cc1)C(=O)N[C@@H](CC(=O)O)C(N)=O			178		
CSCC[C@H](NC(=O)[C@H](CC(C)C)NC(=O)[C@H](Cc1ccccc1)NC(=O)[C@@H](CCSC)NC(=O)[C@H](N)Cc1ccc(O)cc1)C(=O)N[C@@H](CC(=O)O)C(N)=O	7410	477			
CCCC[C@H](NC(=O)[C@@H](N)Cc1ccc(O)cc1)C(=O)N[C@@H](Cc1ccccc1)C(=O)N[C@@H](Cc1c[nH]cn1)C(=O)N[C@@H](CC(C)C)C(=O)N[C@@H](CCSC)C(=O)N[C@@H](CC(=O)O)C(N)=O (H-Y[Nle]FHLMD-NH2)			272		
CSCC[C@H](NC(=O)[C@H](CC(C)C)NC(=O)[C@H](Cc1ccccc1)NC(=O)[C@@H](CCSC)NC(=O)[C@@H](N)Cc1ccc(O)cc1)C(=O)N[C@H](CC(=O)O)C(N)=O	267	9.46			
CSCC[C@H](NC(=O)[C@H](CC(C)C)NC(=O)[C@H](Cc1c[nH]cn1)NC(=O)[C@@H](Cc1ccccc1)NC(=O)[C@@H](CCSC)NC(=O)[C@@H](N)Cc1ccc(O)cc1)C(=O)N[C@@H](CC(=O)O)C(N)=O			59	2350	39.6
CSCC[C@H](NC(=O)[C@H](CC(C)C)NC(=O)[C@@H](Cc1ccccc1)NC(=O)[C@@H](CCSC)NC(=O)[C@@H](N)Cc1ccc(O)cc1)C(=O)N[C@@H](CC(=O)O)C(N)=O	2250	742			
CSCC[C@H](NC(=O)[C@H](CC(C)C)NC(=O)[C@H](Cc1c[nH]cn1)NC(=O)[C@H](Cc1ccccc1)NC(=O)[C@@H](CCSC)NC(=O)[C@@H](N)Cc1ccc(O)cc1)C(=O)N[C@H](CC(=O)O)C(N)=O	124	0.54			
CSCC[C@H](NC(=O)[C@H](CC(C)C)NC(=O)[C@@H](Cc1cnc[nH]1)NC(=O)[C@H](Cc1ccccc1)NC(=O)[C@@H](CCSC)NC(=O)[C@@H](N)Cc1ccc(O)cc1)C(=O)N[C@@H](CC(=O)O)C(N)=O				492	2.77
CSCC[C@@H](NC(=O)[C@H](CC(C)C)NC(=O)[C@H](Cc1ccccc1)NC(=O)[C@@H](CCSC)NC(=O)[C@@H](N)Cc1ccc(O)cc1)C(=O)N[C@@H](CC(=O)O)C(N)=O	407	25.8			
